This is an account of results in ChEMBL document CHEMBL1153904, “FR290581, a novel sordarin derivative: synthesis and antifungal activity” (Bioorg Med Chem Lett, 2009).

Broadly, the MIC is the smallest concentration in the dilution series that meets the test's criterion for growth inhibition. Higher therefore signals weaker potency. By ED50 is commonly meant the dose that gives a 50% effect, or the effect in half of the subjects. Read a high ED50 as a need for a large dose. The half-life is how long it takes for the measured level to halve. Low values mean rapid decline, high ones slow decline. What is called Cmax is the highest concentration seen after dosing.

Series [1] deals with Candida parapsilosis. The series can be described thus: Antifungal activity against Candida parapsilosis ATCC 22019. The conditions noted are these: Lodderomyces parapsilosis. The series is classed as functional. In a few lines:
(§1)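 Read-out is the minimum inhibitory concentration, in µg/mL.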

In series [2] the test system is Nakaseomyces glabratus. Nature of the series: Antifungal activity against Candida glabrata ATCC 90030. The series is classed as functional. A digest of the protocol: as §1
Series [3] relates to Candida albicans. Nature of the series: Antifungal activity against fluconazole-resistant Candida albicans 22009. The class given is functional.
Series [4] concerns Aspergillus fumigatus. The series can be described thus: Antifungal activity against Aspergillus fumigatus ATCC 204305. The series is classed as functional. A digest of the protocol:
as §1

For series [5], the system named is Candida tropicalis. Nature of the series: Antifungal activity against Candida tropicalis 21005. The class given is functional. In a few lines:
as §1

In series [6] the test system is Candida albicans. Nature of the series: Antifungal activity against Candida albicans FP633 in po dosed ICR mouse assessed as kidney burden per gram of tissue at 20 mg/kg, po after 24 hrs of inoculation. The class given is functional. In a few lines: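 Mouse systemic C. albicans infection, oral dosing, n = 5 per group. Kidney fungal burden was read as log cfu per g kidney at 24 h after inoculation and expressed as the change relative to the 0 h control. Significance was tested against the 0 h control by Dunnett comparison.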

Series [7] relates to Candida albicans. The series can be described thus: Antifungal activity against Candida albicans ATCC 90028. The series is classed as functional.
For series [8], the system named is Cryptococcus neoformans. Nature of the series: Antifungal activity against Cryptococcus neoformans TIMM 0354. The class given is functional. In a few lines:
as §1

The subject of series [9] is Candida albicans. Nature of the series: Antifungal activity against Candida albicans FP633 in po dosed ICR mouse candidiasis model treated after 1 hr post infection for 4 days. The class given is functional. A digest of the protocol: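 ED50 (mg/kg) determined in a mouse systemic candidiasis model, with compound given orally.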
The nature of series [10]: Half life in mouse at 2 mg/kg, po. The class given is ADME, organism-based. Also on record: dose 2 mg/kg, route oral. The conditions noted are these: in vivo. In a few lines:
(§2)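 Mice received a single oral dose of 2 mg/kg. Cmax is reported in µg/mL and half-life in hours.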

Series [11] relates to Candida albicans. The series can be described thus: Antifungal activity against Candida albicans […] in ICR mouse serum drug administered po twice a day. The class given is functional. In a few lines:
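MIC measured in mouse serum, in µg/mL.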

Series [12] in a line: Cmax in mouse at 2 mg/kg, po. The series is classed as ADME, organism-based. Details: dose 2 mg/kg, route oral. Particulars: in vivo. A digest of the protocol:
as §2

Converted amounts (≈) assume the structure as drawn.

For the molecule `OC(Cn1cncn1)(Cn1cncn1)c1ccc(F)cc1F` [FLUCONAZOLE], the MIC in series [1] is 1 µg/mL (≈ 3.27 µM); in [2], 16 µg/mL (≈ 52.2 µM); in series [3], 128 µg/mL (≈ 418 µM); in series [4], > 128 µg/mL; in [5], 0.25 µg/mL (≈ 0.816 µM); in [7], 0.125 µg/mL (≈ 0.408 µM). In addition, the lowest concentration to inhibit growth in series [8] (MIC) was 0.25 µg/mL (≈ 0.816 µM). In addition, in series [6], the deltalog10CFU is on record as -0.19.

Take `CCCC[C@@H]1C[C@H](C23C[C@@H]4[C@H](C)CC[C@H]4[C@@]4(C=O)CC2C=C(C(C)C)[C@@]34C(=O)O)O[C@H]1CN1CCC(N2C[C@@H](C)O[C@@H](C)C2)CC1`: the MIC in series [1] is 8 µg/mL (≈ 12.5 µM); in series [2], 1 µg/mL (≈ 1.57 µM); in series [11] it was 0.25 µg/mL (≈ 0.391 µM); in series [3], 0.5 µg/mL (≈ 0.783 µM); in series [4] it was 128 µg/mL (≈ 200 µM); in [5], 0.5 µg/mL (≈ 0.783 µM). Further, the minimum inhibitory concentration (MIC) in series [7] turned out to be 0.5 µg/mL (≈ 0.783 µM); in series [8] it was 4 µg/mL (≈ 6.26 µM). In series [9], this molecule gave an ED50 of 2 mg/kg. Also, the half-life in series [10] is 3.4 h. In [12], the Cmax was 1000 ng/mL. Further, in [6], the deltalog10CFU is listed as -1.09.

In the case of `CO[C@H]1[C@@H](O)[C@H](O)[C@H](OC[C@@]23C[C@@H]4[C@H](C)CC[C@H]4[C@@]4(C=O)CC2C=C(C(C)C)[C@@]34C(=O)O)O[C@@H]1C` [SORDARIN], the MIC in series [1] was > 128 µg/mL; in series [2], 64 µg/mL (≈ 130 µM); in [11], 32 µg/mL (≈ 65 µM); in [3], 64 µg/mL (≈ 130 µM); in [4], > 128 µg/mL; in series [5], 64 µg/mL (≈ 130 µM). Further, the MIC in [7] is 32 µg/mL (≈ 65 µM); in series [8] it was > 128 µg/mL. Moreover, the ED50 in series [9] is > 40 mg/kg. The molecule also gave a half-life in series [10] of 0.33 h. This molecule also came in with a Cmax in series [12] of 20 ng/mL.
